For data set [1], the system named is HBV DNA in HBV-expressed HepG2.2.15 cells. Nature of the data set: In vitro anti-HBV activity in HepG2.2.15 cell line. The format is cell-based. The note with it: Hepatitis B virus; for activity at 1 µM: HepG2.2.15, 144 h, read-out: % HBV DNA remaining. The gist of the method:
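HepG2.2.15 cells were seeded at 5 × 10^5 per well in high-glucose DMEM with 10% heat-inactivated FBS, 300 mg L−1 G418, 1% non-essential amino acids and antibiotic–antimycotic, then held overnight at 37 °C, 5% CO2. Compound or 0.5% DMSO was given for 3 days, then renewed for 3 more days. Intracellular HBV DNA was measured by qPCR as % remaining versus vehicle; EC50 came from a 4-parameter nonlinear fit.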

Data set [2] can be described thus: In vitro microsomal stability. The settings on record: human liver microsomes, 1 μM. The data set is classed as in vitro ADME. The gist of the method:
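Compound (1 μM) with pooled human liver microsomes (0.4 mg mL−1) in 100 mM potassium phosphate, pH 7.4, with 3.3 mM MgCl2 and 1.3 mM β-NADPH. Organic solvent was ≤1%, at 37 °C. Time-point samples were quenched with ice-cold acetonitrile containing internal standard, centrifuged, and the supernatants analysed by LC-MS/MS. Results are intrinsic clearance.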

For data set [3], the system named is all tested CYPs: CYP1A2, CYP2A6, CYP2B6, CYP2C8, CYP2C9, CYP2C19, CYP2D6, CYP2E1, CYP3A4/5. As to the kind of experiment: CYP450 inhibition in human liver microsomes, all tested CYPs. The data set is classed as in vitro ADME. The settings on record: pooled human liver microsomes, pH 7.4. The method in brief: (§1)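 Test compound at 10 μM with pooled human liver microsomes (0.2 mg mL−1) and a cocktail of 10 CYP probe substrates. Buffer was 100 mM potassium phosphate, pH 7.4, with 3.3 mM MgCl2, at 37 °C. β-NADPH (1.3 mM) started the reaction. After 10 min, ice-cold 3% formic acid in 5% acetonitrile stopped it. Centrifuged samples went to LC-MS/MS; each metabolite's formation is given as % inhibition versus control.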

For another data set, the target named is T1, CYP2B6 (Homo sapiens, UniProt P20813).
T1 sequence (P20813 1-491): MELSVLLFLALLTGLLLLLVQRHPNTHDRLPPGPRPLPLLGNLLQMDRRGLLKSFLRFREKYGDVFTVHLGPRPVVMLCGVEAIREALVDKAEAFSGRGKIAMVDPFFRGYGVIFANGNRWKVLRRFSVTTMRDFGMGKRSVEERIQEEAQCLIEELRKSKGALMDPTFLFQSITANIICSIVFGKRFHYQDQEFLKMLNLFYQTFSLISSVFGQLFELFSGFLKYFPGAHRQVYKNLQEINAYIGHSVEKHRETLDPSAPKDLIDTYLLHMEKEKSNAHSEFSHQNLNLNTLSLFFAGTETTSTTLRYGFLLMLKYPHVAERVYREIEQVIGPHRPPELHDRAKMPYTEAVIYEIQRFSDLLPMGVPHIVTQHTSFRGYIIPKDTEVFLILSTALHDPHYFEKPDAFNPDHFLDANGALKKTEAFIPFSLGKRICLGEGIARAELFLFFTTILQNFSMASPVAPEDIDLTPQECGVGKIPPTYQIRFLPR
As to the kind of experiment: CYP450 inhibition in human liver microsomes. The data set is classed as in vitro ADME. The settings on record: pooled human liver microsomes, pH 7.4, probe bupropion (12 μM). The gist of the method: as §1

The target in a further data set is CYP2C19 (Homo sapiens, UniProt P33261). As to the kind of experiment: CYP450 inhibition in human liver microsomes. The format is in vitro ADME. The settings on record: pooled human liver microsomes, pH 7.4, probe (S)-mephenytoin (50 μM). The gist of the method: as §1
Data set [4] is described as follows: Site of oxidative metabolism. The format is in vitro ADME. The settings on record: ESI file S2.
The target of another data set is CYP2C9 (Homo sapiens, UniProt P11712). Nature of the data set: CYP450 inhibition in human liver microsomes. The data set is classed as in vitro ADME. The note with it: pooled human liver microsomes, pH 7.4, probe tolbutamide (100 μM). The method in brief: as §1
The next data set addresses CYP2D6 (Homo sapiens, UniProt P10635). Nature of the data set: CYP450 inhibition in human liver microsomes. The format is in vitro ADME. The settings on record: pooled human liver microsomes, pH 7.4, probe dextromethorphan (2.5 μM). The method in brief: as §1
The nature of data set [5]: Pharmacokinetic studies in rats. The format is in vivo. The settings on record: male, Sprague-Dawley, rat, plasma; for clearance: iv, 0.5 mg/kg; for bioavailability: po, 2 mg/kg. The method in brief: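 Male Sprague-Dawley rats got a single IV bolus (0.5 mg kg−1, in 10% DMSO in 20% hydroxypropyl methyl β-cyclodextrin) or oral gavage (2 mg kg−1, in 40% polyethylene glycol in water). Plasma was taken pre-dose and up to 24 h and assayed by LC-MS/MS. CL and F came from non-compartmental analysis.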

The next data set concerns HBV. The note with it: cited from earlier work.
Where [6] appears, read: HepG2.2.15, read-out: HBV DNA inhibition EC50.

Molecules are shown by their SMILES. Like-named read-outs stand apart in the source and are kept apart here.

CYP2C9, sequence (P11712 whole entry): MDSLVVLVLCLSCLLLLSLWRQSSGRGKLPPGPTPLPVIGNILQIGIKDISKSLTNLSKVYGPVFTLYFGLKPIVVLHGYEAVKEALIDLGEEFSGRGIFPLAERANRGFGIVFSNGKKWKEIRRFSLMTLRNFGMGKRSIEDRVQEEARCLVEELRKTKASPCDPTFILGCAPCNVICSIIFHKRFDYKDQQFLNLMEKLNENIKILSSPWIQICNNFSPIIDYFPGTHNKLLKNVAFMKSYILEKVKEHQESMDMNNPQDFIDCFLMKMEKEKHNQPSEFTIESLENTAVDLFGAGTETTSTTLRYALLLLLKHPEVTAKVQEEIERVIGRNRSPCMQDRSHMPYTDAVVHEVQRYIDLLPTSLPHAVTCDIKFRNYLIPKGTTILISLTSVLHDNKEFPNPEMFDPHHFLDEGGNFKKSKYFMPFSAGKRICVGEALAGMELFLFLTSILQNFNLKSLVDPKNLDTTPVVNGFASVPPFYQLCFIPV
CYP2C19, sequence (P33261 whole entry): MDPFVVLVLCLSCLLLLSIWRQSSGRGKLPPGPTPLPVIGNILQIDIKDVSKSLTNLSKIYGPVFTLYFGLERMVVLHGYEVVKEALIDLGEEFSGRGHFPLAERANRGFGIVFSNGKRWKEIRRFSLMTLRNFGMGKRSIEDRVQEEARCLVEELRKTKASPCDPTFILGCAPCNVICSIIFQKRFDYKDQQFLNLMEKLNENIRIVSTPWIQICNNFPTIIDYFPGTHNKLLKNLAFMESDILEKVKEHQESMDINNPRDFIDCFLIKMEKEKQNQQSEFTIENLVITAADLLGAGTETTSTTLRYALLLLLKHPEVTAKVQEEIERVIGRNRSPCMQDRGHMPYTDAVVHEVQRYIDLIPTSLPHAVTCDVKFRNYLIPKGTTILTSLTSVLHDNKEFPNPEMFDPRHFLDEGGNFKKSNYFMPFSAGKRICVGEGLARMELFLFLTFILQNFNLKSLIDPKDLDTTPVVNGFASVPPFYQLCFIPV
CYP2D6, sequence (P10635 whole entry): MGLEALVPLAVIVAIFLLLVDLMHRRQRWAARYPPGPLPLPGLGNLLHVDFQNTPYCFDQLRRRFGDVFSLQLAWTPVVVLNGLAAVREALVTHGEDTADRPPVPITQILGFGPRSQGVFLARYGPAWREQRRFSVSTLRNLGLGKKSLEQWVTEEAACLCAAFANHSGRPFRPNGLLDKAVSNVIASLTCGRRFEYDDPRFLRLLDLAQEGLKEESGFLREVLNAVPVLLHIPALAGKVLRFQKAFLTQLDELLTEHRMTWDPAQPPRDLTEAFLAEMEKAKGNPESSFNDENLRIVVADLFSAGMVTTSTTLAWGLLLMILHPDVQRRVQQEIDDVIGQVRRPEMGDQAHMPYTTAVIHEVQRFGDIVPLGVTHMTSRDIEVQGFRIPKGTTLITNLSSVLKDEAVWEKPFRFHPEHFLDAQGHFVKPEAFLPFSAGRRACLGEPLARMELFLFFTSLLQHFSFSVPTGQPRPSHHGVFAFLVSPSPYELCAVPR

For the compound `Cc1ccc(C(=O)N2CC[C@H](C(=O)Nc3cc(F)c(F)c(F)c3)C2)[nH]1` [CU01, (S)-1-(5-Methyl-1H-pyrrole-2-carbonyl)-N-(3,4,5-trifluorophenyl)pyrrolidine-3-carboxamide], in data set [1], the activity at 1 µM is 59%. The CLint in data set [2] (Table 3) is recorded as 14.4 μL per min per mg protein. Moreover, in data set [3], the inhibition at 10 min, 10 µM was < 20%.
With `O=C(Nc1cc(F)c(F)c(F)c1)[C@H]1CCN(C(=O)c2ccc(C3CC3)[nH]2)C1` [CU02, (S)-1-(5-cyclopropyl-1H-pyrrole-2-carbonyl)-N-(3,4,5-trifluorophenyl)pyrrolidine-3-carboxamide], the activity at 1 µM in data set [1] amounted to 48%. The compound further had a CLint in data set [2] (Table 3) of 14.5 μL per min per mg protein. Further, the inhibition at 10 min, 10 µM at CYP2B6 is 50%; at CYP2C19 it was 53%. The “Site of oxidative metabolic reactions” value in [4] is reported as “oxidative metabolic reactions primarily occurred on the R group”.
Regarding `O=C(Nc1cc(F)c(F)c(F)c1)[C@H]1CCN(C(=O)c2cc3ccccc3[nH]2)C1` [CU03, (S)-1-(1H-Indole-2-carbonyl)-N-(3,4,5-trifluorophenyl)pyrrolidine-3-carboxamide], in [1] (HepG2.2.15), the EC50 amounted to 447 nM. The activity at 1 µM in data set [1] was 44%. The same compound displayed a CLint in data set [2] (Table 3) of 9.2 μL per min per mg protein. For the same compound, the figures for the inhibition at 10 min, 10 µM on CYP2C9, at CYP2C19 and against CYP2D6 were 62%, 63% and 51%, respectively. In addition, the “Site of oxidative metabolic reactions” value in [4] is “oxidative metabolic reactions primarily occurred on the R group”.
Turning to `O=C(Nc1cc(F)c(F)c(F)c1)[C@H]1CCN(C(=O)c2ccc(-c3cccnc3)[nH]2)C1` [CU05, (S)-1-(5-(Pyridin-3-yl)-1H-pyrrole-2-carbonyl)-N-(3,4,5-trifluorophenyl)pyrrolidine-3-carboxamide], the activity at 1 µM in data set [1] was 47%. Further, in data set [2] (Table 3), the CLint came out at 2.9 μL per min per mg protein. Besides, the figures for the inhibition at 10 min, 10 µM at CYP2B6 and at CYP2C9 were 65% and 87%, respectively.
For the compound `O=C(Nc1cc(F)c(F)c(F)c1)[C@H]1CCN(C(=O)c2ccc(-c3ccncc3)[nH]2)C1` [CU06, (S)-1-(5-(Pyridin-4-yl)-1H-pyrrole-2-carbonyl)-N-(3,4,5-trifluorophenyl)pyrrolidine-3-carboxamide], the activity at 1 µM in [1] came out at 28%. Besides, in data set [2] (Table 3), the CLint is given as 4.6 μL per min per mg protein. Moreover, the inhibition at 10 min, 10 µM at CYP2B6 came to 81%; against CYP2C9, 67%; against CYP2D6, 89%.
Consider `O=C(Nc1cc(F)c(F)c(F)c1)[C@H]1CCN(C(=O)c2ccc(-c3ccccn3)[nH]2)C1` [CU07, (S)-1-(5-(Pyridin-2-yl)-1H-pyrrole-2-carbonyl)-N-(3,4,5-trifluorophenyl)pyrrolidine-3-carboxamide], for which the activity at 1 µM in data set [1] turned out to be 77%. In addition, the CLint in data set [2] (Table 3) stood at 6.2 μL per min per mg protein. In addition, the inhibition at 10 min, 10 µM in data set [3] was < 20%.
Take `O=C(Nc1cc(F)c(F)c(F)c1)[C@H]1CCN(C(=O)c2ccc(-c3cncnc3)[nH]2)C1` [CU08, (S)-1-(5-(Pyrimidin-5-yl)-1H-pyrrole-2-carbonyl)-N-(3,4,5-trifluorophenyl)pyrrolidine-3-carboxamide]: the activity at 1 µM in data set [1] was 43%. The compound also registered a CLint in data set [2] (Table 3) of 0.5 μL per min per mg protein. Moreover, the inhibition at 10 min, 10 µM against CYP2B6 was 61%; against CYP2C9, 53%.
For `Cc1ncnc(C)c1-c1ccc(C(=O)N2CC[C@H](C(=O)Nc3ccc(F)c(Cl)c3)C2)[nH]1` [CU12, (S)–N-(3-Chloro-4-fluorophenyl)-1-(5-(4,6-dimethylpyrimidin-5-yl)-1H-pyrrole-2-carbonyl)pyrrolidine-3-carboxamide], the EC50 in [1] (setting [6]) amounted to 18.2 ± 2 nM. The CLint in data set [2] (Table 4) stood at 3.6 μL per min per mg protein.
`Cc1ncnc(C)c1-c1ccc(C(=O)N2CC[C@H](C(=O)Nc3cc(F)c(F)c(F)c3)[C@@H]2C)[nH]1` [CU13, (2S,3S)-1-(5-(4,6-Dimethylpyrimidin-5-yl)-1H-pyrrole-2-carbonyl)-2-methyl-N-(3,4,5-trifluorophenyl)pyrrolidine-3-carboxamide]: the concentration giving a half-maximal response (EC50) in data set [1] (setting [6]) worked out at 17.8 ± 3 nM. In addition, the CLint in [2] (Table 4) turned out to be 2.1 μL per min per mg protein.
Consider `Cc1ncnc(C)c1-c1ccc(C(=O)N2CC[C@H](C(=O)Nc3ccc(F)c(Cl)c3)[C@@H]2C)[nH]1` [CU14, (2S,3S)–N-(3-Chloro-4-fluorophenyl)-1-(5-(4,6-dimethylpyrimidin-5-yl)-1H-pyrrole-2-carbonyl)-2-methylpyrrolidine-3-carboxamide], for which, in data set [1] (setting [6]), the EC50 amounted to 13.2 ± 2 nM. The CLint in data set [2] (Table 4) is recorded as 2.9 μL per min per mg protein. In data set [5], the clearance was determined as 12.3 mL/min/kg and the bioavailability turned out to be 66%.
`Cc1cc(NC(=O)[C@H]2CCN(C(=O)c3ccc(-c4c(C)ncnc4C)[nH]3)[C@H]2C)ccc1F` [CU15, (2S,3S)-1-(5-(4,6-Dimethylpyrimidin-5-yl)-1H-pyrrole-2-carbonyl)-N-(4-fluoro-3-methylphenyl)-2-methylpyrrolidine-3-carboxamide]: in [1] (HepG2.2.15), the half-maximal effective concentration (EC50) was < 10 nM. The EC50 in data set [1] (setting [6]) was determined as 8.6 ± 2 nM. In [2] (Table 4), the CLint is recorded as 4.9 μL per min per mg protein. Moreover, in data set [5], the clearance stood at 20 mL/min/kg and the bioavailability was determined as 44%.
Consider `Cc1cc(NC(=O)[C@H]2CCN(C(=O)c3ccc(-c4c(C)n[nH]c4C)[nH]3)[C@H]2C)ccc1F` [CU16, (2S,3S)-1-(5-(3,5-Dimethyl-1H-pyrazol-4-yl)-1H-pyrrole-2-carbonyl)-N-(4-fluoro-3-methylphenyl)-2-methylpyrrolidine-3-carboxamide], for which the EC50 in data set [1] (setting [6]) came out at 14.9 ± 3 nM. For the same compound, in [2] (Table 4), the CLint was found to be 11.7 μL per min per mg protein.
Regarding `C[C@H](NS(=O)(=O)c1cc(C(=O)Nc2ccc(F)c(C#N)c2)n(C)c1)C(F)(F)F` [JNJ-6379], the “pEC 50” value with HBV was 7.22 (ref. [15]).

These data come from PMC10556424 (RSC Advances, 2023).
